In brackets after ≈: the same amount, converted by molar mass.
How the values were obtained:
[1] = system: Escherichia coli; test: Antibacterial activity against Escherichia coli TOP10 harboring recombinant plasmid RTG4-V49 by Etest method; assay type: functional
[2] = system: Acinetobacter baumannii; test: Antimicrobial activity against Acinetobacter baumannii CIP70.10 harboring beta-lactamase RTG4 gene by […]; assay type: functional
[3] = system: Escherichia coli; test: Antibacterial activity against Escherichia coli TOP10 harboring recombinant plasmid RTG4-S69-V49 by Etest method; assay type: functional
[4] = system: Escherichia coli; test: Antibacterial activity against Escherichia coli TOP10 harboring beta-lactamase RTG3 gene by Etest method; assay type: functional
How it was run: (§1)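 MICs read by Etest on Mueller-Hinton agar plates incubated at 37°C. Recombinant E. coli TOP10 carried the cloned β-lactamase gene on plasmid pBK-CMV; the host strain alone was tested alongside.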

[5] = system: Escherichia coli; test: Antibacterial activity against Escherichia coli TOP10 harboring beta-lactamase RTG4 gene by Etest method; assay type: functional; how it was run: as §1
[6] = system: Acinetobacter baumannii; test: Antimicrobial activity against Acinetobacter baumannii by […]; assay type: functional
How it was run: (§2)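 MICs were determined by Etest on Mueller-Hinton agar at 37°C. Where indicated, clavulanic acid or tazobactam was added at 4 μg/ml.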

[7] = Ratio of Kcat to Km for recombinant beta-lactamase RTG4 expressed in Escherichia coli TOP10 by nitrocefin hydrolysis assay
[8] = system: Escherichia coli; test: Antibacterial activity against Escherichia coli TOP10 harboring recombinant plasmid RTG4-S69 by Etest method; assay type: functional
[9] = Activity of recombinant beta-lactamase RTG4 expressed in Escherichia coli TOP10 assessed as Ratio of Kcat to Km by nitrocefin hydrolysis assay relative to benzylpenicillin; parameters: scale not given: the % may be the effect or the level left
[10] = system: Acinetobacter baumannii; test: Antimicrobial activity against Acinetobacter baumannii CIP70.10 harboring beta-lactamase RTG3 gene by […]; assay type: functional
[11] = system: Acinetobacter baumannii; test: Antimicrobial activity against Acinetobacter baumannii CIP70.10 by […]; assay type: functional
[12] = Inhibition of recombinant beta-lactamase RTG3 expressed in Escherichia coli TOP10 by benzylpenicillin hydrolysis assay
[13] = Inhibition of recombinant beta-lactamase RTG4 expressed in Escherichia coli TOP10 by benzylpenicillin hydrolysis assay
[14] = system: Acinetobacter baumannii; test: Antimicrobial activity against Acinetobacter baumannii CIP70.10 harboring beta-lactamase RTG3 gene by […] in presence of 4 ug/ml beta-lactamase inhibitor clavulanic acid; assay type: functional
[15] = system: Escherichia coli; test: Antibacterial activity against Escherichia coli TOP10 harboring beta-lactamase RTG3 gene by Etest method in presence of 4 ug/ml beta-lactamase inhibitor clavulanic acid; assay type: functional
How it was run: (§3)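 MICs read by Etest on Mueller-Hinton agar at 37°C, with β-lactams combined with clavulanic acid at 4 μg/ml. The strains were E. coli TOP10 carrying the cloned RTG gene or the site-directed mutant plasmids (Thr69Ser, Ala49Val, or both).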

[16] = system: Acinetobacter baumannii; test: Antimicrobial activity against Acinetobacter baumannii CIP70.10 by […] in presence of 4 ug/ml beta-lactamase inhibitor clavulanic acid; assay type: functional; how it was run: as §2
[17] = system: Escherichia coli; test: Antibacterial activity against Escherichia coli TOP10 by Etest method in presence of 4 ug/ml beta-lactamase inhibitor clavulanic acid; assay type: functional
How it was run: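 MICs by Etest on Mueller-Hinton agar plates incubated at 37°C, with clavulanic acid at a fixed 4 μg/ml. The E. coli TOP10 host was tested with recombinant plasmids carrying the cloned HindIII fragment encoding RTG-4 or its site-directed variants (T69S, A49V).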

[18] = system: Escherichia coli; test: Antibacterial activity against Escherichia coli TOP10 harboring recombinant plasmid RTG4-V49 by Etest method in presence of 4 ug/ml beta-lactamase inhibitor clavulanic acid; assay type: functional; how it was run: as §3
[19] = system: Escherichia coli; test: Antibacterial activity against Escherichia coli TOP10 harboring recombinant plasmid RTG4-S69 by Etest method in presence of 4 ug/ml beta-lactamase inhibitor clavulanic acid; assay type: functional; how it was run: as §3
[20] = system: Acinetobacter baumannii; test: Antimicrobial activity against Acinetobacter baumannii CIP70.10 harboring beta-lactamase RTG4 gene by […] in presence of 4 ug/ml beta-lactamase inhibitor clavulanic acid; assay type: functional
[21] = system: Acinetobacter baumannii; test: Antimicrobial activity against Acinetobacter baumannii by […] in presence of 4 ug/ml beta-lactamase inhibitor clavulanic acid; assay type: functional; how it was run: as §2
[22] = system: Escherichia coli; test: Antibacterial activity against Escherichia coli TOP10 harboring recombinant plasmid RTG4-S69-V49 by Etest method in presence of 4 ug/ml beta-lactamase inhibitor clavulanic acid; assay type: functional; how it was run: as §3
[23] = system: Escherichia coli; test: Antibacterial activity against Escherichia coli TOP10 harboring beta-lactamase RTG4 gene by Etest method in presence of 4 ug/ml beta-lactamase inhibitor clavulanic acid; assay type: functional; how it was run: as §3
[24] = system: Escherichia coli; test: Antibacterial activity against Escherichia coli TOP10 by Etest method; assay type: functional; how it was run: as §1
[25] = system: Acinetobacter baumannii; test: Antimicrobial activity against Acinetobacter baumannii CIP70.10 by […] in presence of 4 ug/ml Tazobactam; assay type: functional; how it was run: as §2
[26] = system: Acinetobacter baumannii; test: Antimicrobial activity against Acinetobacter baumannii CIP70.10 harboring beta-lactamase RTG4 gene by […] in presence of 4 ug/ml Tazobactam; assay type: functional
[27] = system: Acinetobacter baumannii; test: Antimicrobial activity against Acinetobacter baumannii CIP70.10 harboring beta-lactamase RTG3 gene by […] in presence of 4 ug/ml Tazobactam; assay type: functional
[28] = system: Acinetobacter baumannii; test: Antimicrobial activity against Acinetobacter baumannii by […] in presence of 4 ug/ml Tazobactam; assay type: functional; how it was run: as §2

| SMILES | MIC [1] [µg/mL] | MIC [2] [µg/mL] | MIC [3] [µg/mL] | MIC [4] [µg/mL] | MIC [5] [µg/mL] | MIC [6] [µg/mL] | kcat/Km [7] [M⁻¹ s⁻¹] | MIC [8] [µg/mL] | Activity [9] [%] | MIC [10] [µg/mL] | MIC [11] [µg/mL] | MIC [24] [µg/mL] | further results |
| --- | --- | --- | --- | --- | --- | --- | --- | --- | --- | --- | --- | --- | --- |
| CO/N=C(\C(=O)N[C@@H]1C(=O)N2C(C(=O)[O-])=C(C[N+]3(C)CCCC3)CS[C@H]12)c1csc(N)n1 | 4 | 64 (≈ 133 µM) | 0.5 | 0.06 (≈ 0.125 µM) | 4 (≈ 8.32 µM) | 32 (≈ 66.6 µM) | 1000 | 0.5 | 0.06 | 4 (≈ 8.32 µM) | 1 (≈ 2.08 µM) | – | – |
| O=C(O)[C@H]1/C(=C/CO)O[C@@H]2CC(=O)N21 [CLAVULANIC ACID] | – | – | – | – | – | – | – | – | – | – | – | – | IC50 [12]: 100 nM; IC50 [13]: 70 nM |
| CC1(C)S[C@@H]2[C@H](NC(=O)[C@H](C(=O)O)c3ccsc3)C(=O)N2[C@H]1C(=O)O [TICARCILLIN] | – | > 256 | – | – | – | > 256 | 1.5e+06 | – | 100 | > 256 | 8 (≈ 20.8 µM) | – | MIC [14]: > 256 µg/mL; MIC [15]: 16 µg/mL; MIC [16]: 8 µg/mL; MIC [17]: 2 µg/mL; MIC [18]: > 256 µg/mL; MIC [19]: > 256 µg/mL; MIC [20]: > 256 µg/mL; MIC [21]: > 256 µg/mL; MIC [22]: > 256 µg/mL; MIC [23]: > 256 µg/mL |
| C[C@]1(Cn2ccnn2)[C@H](C(=O)O)N2C(=O)C[C@H]2S1(=O)=O [TAZOBACTAM] | – | – | – | – | – | – | – | – | – | – | – | – | IC50 [12]: 100 nM; IC50 [13]: 350 nM |
| CC(C)(O/N=C(\C(=O)N[C@@H]1C(=O)N2C(C(=O)[O-])=C(C[n+]3ccccc3)CS[C@H]12)c1csc(N)n1)C(=O)O [CEFTAZIDIME] | 1 | 16 (≈ 29.3 µM) | 0.5 | 0.12 (≈ 0.22 µM) | 1 (≈ 1.83 µM) | 8 (≈ 14.6 µM) | – | 0.5 | – | 4 (≈ 7.32 µM) | 2 (≈ 3.66 µM) | 0.12 (≈ 0.22 µM) | – |
| CO/N=C(\C(=O)N[C@@H]1C(=O)N2C(C(=O)O)=C(COC(N)=O)CS[C@H]12)c1ccco1 [CEFUROXIME] | 2 | – | 2 | 2 (≈ 4.71 µM) | 4 (≈ 9.43 µM) | – | – | 2 | – | – | – | 2 (≈ 4.71 µM) | – |
| CC(=O)OCC1=C(C(=O)O)N2C(=O)[C@@H](NC(=O)Cc3cccs3)[C@H]2SC1 [CEPHALOTHIN] | 64 | – | 8 | 4 (≈ 10.1 µM) | 64 (≈ 161 µM) | – | 6000 | 8 | 0.04 | – | – | 4 (≈ 10.1 µM) | – |
| CC1(C)[C@H](C(=O)O)N2C(=O)C[C@H]2S1(=O)=O [SULBACTAM] | – | – | – | – | – | – | – | – | – | – | – | – | IC50 [12]: 200 nM; IC50 [13]: 1500 nM |
| C[C@@H](O)[C@H]1C(=O)N2C(C(=O)O)=C(SCCNC=N)C[C@H]12 [IMIPENEM ANHYDROUS] | – | 0.25 (≈ 0.835 µM) | – | – | – | 0.25 (≈ 0.835 µM) | – | – | – | 0.25 (≈ 0.835 µM) | 0.25 (≈ 0.835 µM) | – | – |
| CC1(C)S[C@@H]2[C@H](NC(=O)[C@H](N)c3ccc(O)cc3)C(=O)N2[C@H]1C(=O)O [AMOXICILLIN] | > 256 | > 256 | > 256 | 512 (≈ 1400 µM) | > 256 | > 256 | 2e+06 | > 256 | 120 | > 256 | 32 (≈ 87.6 µM) | 2 (≈ 5.47 µM) | MIC [14]: 32 µg/mL; MIC [15]: 4 µg/mL; MIC [16]: 8 µg/mL; MIC [17]: 2 µg/mL; MIC [18]: 32 µg/mL; MIC [19]: 32 µg/mL; MIC [20]: 32 µg/mL; MIC [21]: 32 µg/mL; MIC [22]: 32 µg/mL; MIC [23]: 32 µg/mL |
| CCN1CCN(C(=O)N[C@@H](C(=O)N[C@@H]2C(=O)N3[C@@H]2SC(C)(C)[C@@H]3C(=O)O)c2ccccc2)C(=O)C1=O [PIPERACILLIN] | > 256 | > 256 | > 256 | 32 (≈ 61.8 µM) | > 256 | > 256 | 500000 | > 256 | 35 | > 256 | 16 (≈ 30.9 µM) | 1 (≈ 1.93 µM) | MIC [25]: 4 µg/mL; MIC [26]: > 256 µg/mL; MIC [27]: 128 µg/mL; MIC [28]: > 256 µg/mL |
| CC1(C)S[C@@H]2[C@H](NC(=O)COc3ccccc3)C(=O)N2[C@H]1C(=O)O | – | – | – | – | – | – | 2e+06 | – | – | – | – | – | – |
| CO/N=C(\C(=O)N[C@@H]1C(=O)N2C(C(=O)[O-])=C(C[n+]3cccc4c3CCC4)CS[C@H]12)c1csc(N)n1 [CEFPIROME] | 1 | 64 (≈ 124 µM) | 0.25 | 0.06 (≈ 0.117 µM) | 1 (≈ 1.94 µM) | 32 (≈ 62.2 µM) | 500 | 0.25 | 0.03 | 2 (≈ 3.89 µM) | 2 (≈ 3.89 µM) | 0.06 (≈ 0.117 µM) | – |
| CO/N=C(\C(=O)N[C@@H]1C(=O)N2C(C(=O)O)=C(COC(C)=O)CS[C@H]12)c1csc(N)n1 [CEFOTAXIME] | 0.25 | 16 (≈ 35.1 µM) | 0.25 | 0.06 (≈ 0.132 µM) | 0.25 (≈ 0.549 µM) | 16 (≈ 35.1 µM) | – | 0.25 | – | 8 (≈ 17.6 µM) | 8 (≈ 17.6 µM) | 0.06 (≈ 0.132 µM) | – |

From ChEMBL document CHEMBL1649493, “Genetic and biochemical characterization of the first extended-spectrum CARB-type beta-lactamase, RTG-4, from Acinetobacter baumannii” (Antimicrob Agents Chemother, 2009)
